Holding throughout (assay type): functional
One experiment deals with Staphylococcus aureus. As to the kind of experiment: Antimicrobial activity against Staphylococcus aureus ATCC 29213 by MHB method. The method in brief:
(§1)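 Broth-based MIC assay in Mueller Hinton broth. Test compounds were supplied from stock solutions in DMSO. The read-out was the minimum inhibitory concentration determined for each compound against each strain.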

The test system of another experiment is Bacillus subtilis. As to the kind of experiment: Antimicrobial activity against Bacillus subtilis ATCC 6633 by MHB method. The gist of the method: as §1
A further experiment relates to Candida albicans. As to the kind of experiment: Antimicrobial activity against Candida albicans ATCC 10231 by MHB method. The gist of the method:
as §1

For a further experiment, the system named is Escherichia coli. As to the kind of experiment: Antimicrobial activity against Escherichia coli ATCC 8739 by MHB method. The gist of the method:
as §1

≈ marks a conversion by molar mass, not a printed value. Calls of active or inactive are those of the source. No cut-off for these calls is given here.

For `COc1cc(CC/C=N/OC(=O)CCl)cc2cc(-c3ccc4c(c3)OCO4)oc12`, the MIC entry in the experiment on Staphylococcus aureus and in the experiment on Bacillus subtilis was “inactive” in each case. In addition, the MIC in the experiment with Candida albicans is 25 µg/mL (≈ 60.1 µM); against Escherichia coli, 800 µg/mL (≈ 1920 µM).
With `COc1cc(CCCOC(=O)CN2CCOCC2)cc2cc(-c3ccc4c(c3)OCO4)oc12`, the MIC entry in the experiment with Staphylococcus aureus, in the experiment on Bacillus subtilis and in the experiment on Candida albicans was “inactive” each time. The same molecule had an MIC in the experiment with Escherichia coli of 800 µg/mL (≈ 1760 µM).
On to `COc1cc(CC/C=N/O)cc2cc(-c3ccc4c(c3)OCO4)oc12`, for which the MIC entry in the experiment with Staphylococcus aureus, in the experiment with Bacillus subtilis and with Escherichia coli was “inactive” each time. 800 µg/mL (≈ 2360 µM) was the least that counted as inhibitory against Candida albicans (MIC).
Take `COc1cc(CC/C=N/NC(N)=O)cc2cc(-c3ccc4c(c3)OCO4)oc12`: the MIC entry in the experiment with Staphylococcus aureus and in the experiment with Escherichia coli was “inactive” each time. In addition, the MIC with Bacillus subtilis came to 400 µg/mL (≈ 1050 µM); in the experiment with Candida albicans it was 25 µg/mL (≈ 65.6 µM).
With `COc1c([N+](=O)[O-])c(CCCO)cc2c([N+](=O)[O-])c(-c3ccc4c(c3)OCO4)oc12`, the MIC against Staphylococcus aureus is 800 µg/mL (≈ 1920 µM); against Bacillus subtilis it was 400 µg/mL (≈ 961 µM); in the experiment with Candida albicans, 400 µg/mL (≈ 961 µM); against Escherichia coli, 400 µg/mL (≈ 961 µM).
Regarding `COc1cc(CC/C=C(\C=O)Cc2cc(OC)c3oc(-c4ccc5c(c4)OCO5)cc3c2)cc2cc(-c3ccc4c(c3)OCO4)oc12`, the minimal inhibitory concentration (MIC) in the experiment on Staphylococcus aureus and in the experiment on Candida albicans was 25 µg/mL (≈ 39.6 µM) each time. Further, the MIC result with Bacillus subtilis and in the experiment on Escherichia coli was “inactive” throughout.
On to `COc1cc(CC/C=C/C(C)=O)cc2cc(-c3ccc4c(c3)OCO4)oc12`, for which the MIC entry with Staphylococcus aureus, in the experiment on Bacillus subtilis and in the experiment with Escherichia coli was “inactive” each time. For the same molecule, the lowest concentration to inhibit growth with Candida albicans (MIC) was 200 µg/mL (≈ 549 µM).
As to `COc1cc(CCCN2CCOCC2)cc2cc(-c3ccc4c(c3)OCO4)oc12`, the MIC was found to be 200 µg/mL (≈ 506 µM) against Staphylococcus aureus and 25 µg/mL (≈ 63.2 µM) with Candida albicans. The MIC entry in the experiment on Bacillus subtilis and in the experiment on Escherichia coli was “inactive” throughout.
Regarding `COc1cc(CCCOC(=O)CCl)cc2cc(-c3ccc4c(c3)OCO4)oc12`, the MIC result with Staphylococcus aureus, in the experiment with Bacillus subtilis and in the experiment on Escherichia coli was “inactive” each time. For the same molecule, the MIC in the experiment on Candida albicans amounted to 100 µg/mL (≈ 248 µM).
With `CCN(CC)CCCc1cc(OC)c2oc(-c3ccc4c(c3)OCO4)cc2c1`, the MIC result in the experiment with Staphylococcus aureus, in the experiment on Bacillus subtilis and in the experiment with Escherichia coli was “inactive” each time. This molecule also came in with an MIC in the experiment with Candida albicans of 200 µg/mL (≈ 524 µM).
For `COc1cc(CCCO)cc2c(N)c(-c3ccc4c(c3)OCO4)oc12`, the MIC entry in the experiment with Staphylococcus aureus, with Bacillus subtilis and with Escherichia coli was “inactive” throughout. The molecule also displayed an MIC with Candida albicans of 800 µg/mL (≈ 2340 µM).
`COc1cc(CC/C=N/OC(=O)c2ccccc2)cc2cc(-c3ccc4c(c3)OCO4)oc12`: the MIC result with Staphylococcus aureus and in the experiment with Escherichia coli was “inactive” in each case. Also, the values for the minimum inhibitory concentration (MIC) in the experiment with Bacillus subtilis and against Candida albicans were 400 µg/mL (≈ 902 µM) and 100 µg/mL (≈ 226 µM), respectively.
As for `COc1ccc(-c2cc3cc(CCCOC(=O)CCl)cc(OC)c3o2)cc1OC`, the MIC against Staphylococcus aureus was determined as 400 µg/mL (≈ 955 µM); in the experiment on Bacillus subtilis, 400 µg/mL (≈ 955 µM); with Candida albicans, 200 µg/mL (≈ 477 µM). Further, the MIC entry in the experiment with Escherichia coli is “inactive”.
Take `COc1cc(CCC(=O)O)cc2cc(-c3ccc4c(c3)OCO4)oc12` [EGONOIC ACID]: the MIC with Staphylococcus aureus stood at 200 µg/mL (≈ 588 µM); in the experiment on Bacillus subtilis, 800 µg/mL (≈ 2350 µM); against Candida albicans, 50 µg/mL (≈ 147 µM). For the same molecule, in the experiment on Escherichia coli, the MIC result was “inactive”.
For the molecule `COc1cc(CCCO)cc2cc(-c3ccc4c(c3)OCO4)oc12` [EGONOL], the MIC against Staphylococcus aureus is 800 µg/mL (≈ 2450 µM); with Bacillus subtilis, 800 µg/mL (≈ 2450 µM); in the experiment on Candida albicans it was 25 µg/mL (≈ 76.6 µM); in the experiment with Escherichia coli it was 800 µg/mL (≈ 2450 µM).
On to `COc1cc(CCCOS(=O)(=O)O)cc2cc(-c3ccc4c(c3)OCO4)oc12`, for which the MIC is 400 µg/mL (≈ 984 µM) with Staphylococcus aureus, 400 µg/mL (≈ 984 µM) in the experiment on Bacillus subtilis, 50 µg/mL (≈ 123 µM) in the experiment on Candida albicans and 400 µg/mL (≈ 984 µM) in the experiment with Escherichia coli.
For `COc1cc(CCCCl)cc2c([N+](=O)[O-])c(-c3ccc4c(c3)OCO4)oc12`, the MIC entry in the experiment on Staphylococcus aureus and in the experiment with Bacillus subtilis was “inactive” in each case. The MIC against Candida albicans amounted to 25 µg/mL (≈ 64.1 µM); against Escherichia coli, 800 µg/mL (≈ 2050 µM).
Take `COc1cc(CCCOC(C)=O)cc2cc(-c3ccc4c(c3)OCO4)oc12` [EGONOL ACETATE]: the MIC entry in the experiment with Staphylococcus aureus, with Bacillus subtilis and with Escherichia coli was “inactive” throughout. The molecule also yielded an MIC with Candida albicans of 200 µg/mL.
Consider `COc1cc(CC/C=N/NC(N)=S)cc2cc(-c3ccc4c(c3)OCO4)oc12`, for which the MIC result in the experiment with Staphylococcus aureus and in the experiment on Escherichia coli was “inactive” in each case. Further, the MIC in the experiment on Bacillus subtilis amounted to 400 µg/mL (≈ 1010 µM); against Candida albicans, 200 µg/mL (≈ 503 µM).

For the origin of these results see ChEMBL document CHEMBL1667836, “Synthesis of egonol derivatives and their antimicrobial activities” (2011).
